Activity calls are given as the source filed them.
How the values were obtained:
[1] = biological target: Voltage-dependent N-type calcium channel subunit alpha-1B (Homo sapiens) (UniProt Q00975); experiment: Inhibition of N-type Alpha-1B channel expressed in HEK293 cells by whole-cell patch-clamp method; type: cell-based; design: concentration or dose not given beside the values; conditions: concentration not given here
[2] = biological target: T1, Voltage-dependent T-type calcium channel subunit alpha-1G (Homo sapiens, UniProt O43497); experiment: Inhibition of T-type alpha1G channel expressed in HEK293 cells by whole-cell patch-clamp method; type: cell-based
Summary of the method: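 HEK293 cells stably expressing α1G (Cav3.1); whole-cell patch clamp. External solution in mM: 140 NaCl, 2 CaCl2, 10 Hepes, 10 glucose, pH 7.4.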

[3] = biological target: Voltage-dependent T-type calcium channel subunit alpha-1H (Homo sapiens, UniProt O95180); experiment: Inhibition of T-type Cav3.2 channel
[4] = biological target: T1, Voltage-dependent T-type calcium channel subunit alpha-1G; experiment: Inhibition of T-type Cav3.1 channel
[5] = biological target: Voltage-dependent T-type calcium channel subunit alpha-1I (Homo sapiens, UniProt Q9P0X4); experiment: Inhibition of T-type Cav3.3 channel
[6] = biological target: Voltage-dependent N-type calcium channel subunit alpha-1B (Homo sapiens) (UniProt Q00975); experiment: Inhibition of N-type Alpha-1B channel expressed in HEK293 cells at 10 uM by whole-cell patch-clamp method; type: cell-based
[7] = Inhibition of T-type Cav3 channel
Summary of the method: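 Whole-cell patch clamp on HEK293 cells stably expressing Cav3.1 (α1G). External solution was 140 mM NaCl, 2 mM CaCl2, 10 mM Hepes and 10 mM glucose, pH 7.4. Currents were evoked every 15 s by a 50 ms depolarizing voltage step.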

[8] = Inhibition of L-type calcium channel
Rattus norvegicus [9] = experiment: Analgesic activity against formalin-induced inflammatory pain in rat assessed as reduction of pain behavior time at 60 µg/ 10 ul, sc administered after 10 mins at 5 mins intervals (reference value: 47.05 +/- 8.53 seconds); type: functional
Rattus norvegicus [10] = experiment: Anti-cold allodynic activity in rat assessed as tail withdrawal latency at 60 mg/kg, ip measured within cut-off time of 15 seconds for up to 24 hrs; type: functional, organism-based; design: dose 60 mg/kg
Summary of the method: (§1)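 At 2 weeks, after a baseline test, 60 mg/kg was given ip in methyl pyrrolidone/Tween 80/saline (1:1:8). Tail withdrawal latency to 4 °C (cold) or 40 °C (warm) water immersion was read at 1, 3, 5 and 24 h, with a 15 s cut-off. Versus baseline by repeated-measures ANOVA with Bonferroni t-test.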

Rattus norvegicus [11] = experiment: Antinociceptive activity against von Frey hair mechanically stimulated neuropathic pain in rat assessed as withdrawal threshold at 60 mg/kg, ip administered 2 weeks after surgery; type: functional, organism-based; design: dose 60 mg/kg
Summary of the method: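 Tail nerve injury rats (unilateral caudal trunk transection between S1 and S2 under enflurane) received a baseline test 2 weeks post-injury. They were then dosed at 60 mg/kg ip in methyl pyrrolidone/Tween 80/saline (1:1:8). Tail withdrawal to von Frey filaments was retested at 1, 3, 5 and 24 h. Versus baseline by one-way repeated-measures ANOVA with Bonferroni t-test.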

Rattus norvegicus [12] = experiment: Anti-warm allodynic activity in rat assessed as tail withdrawal latency at 60 mg/kg, ip measured within cut-off time of 15 seconds for up to 24 hrs; type: functional, organism-based; design: dose 60 mg/kg; summary of the method: as §1
Rattus norvegicus [13] = experiment: Analgesic activity against formalin-induced inflammatory pain in rat assessed as reduction of time spent on paw licking, shaking, biting at 60 ug, sc administered after 50 mins at 5 mins intervals(reference value: 334.21 +/- 51.10 seconds); conditions: route subcutaneous
Rattus norvegicus [14] = experiment: Analgesic activity against formalin-induced inflammatory pain in rat assessed as reduction of time spent on paw licking, shaking or biting at 60 ug, sc administered after 50 mins at 5 mins intervals; conditions: route subcutaneous

Sequence of Voltage-dependent N-type calcium channel subunit alpha-1B (Homo sapiens) (Q00975 whole entry, looked up): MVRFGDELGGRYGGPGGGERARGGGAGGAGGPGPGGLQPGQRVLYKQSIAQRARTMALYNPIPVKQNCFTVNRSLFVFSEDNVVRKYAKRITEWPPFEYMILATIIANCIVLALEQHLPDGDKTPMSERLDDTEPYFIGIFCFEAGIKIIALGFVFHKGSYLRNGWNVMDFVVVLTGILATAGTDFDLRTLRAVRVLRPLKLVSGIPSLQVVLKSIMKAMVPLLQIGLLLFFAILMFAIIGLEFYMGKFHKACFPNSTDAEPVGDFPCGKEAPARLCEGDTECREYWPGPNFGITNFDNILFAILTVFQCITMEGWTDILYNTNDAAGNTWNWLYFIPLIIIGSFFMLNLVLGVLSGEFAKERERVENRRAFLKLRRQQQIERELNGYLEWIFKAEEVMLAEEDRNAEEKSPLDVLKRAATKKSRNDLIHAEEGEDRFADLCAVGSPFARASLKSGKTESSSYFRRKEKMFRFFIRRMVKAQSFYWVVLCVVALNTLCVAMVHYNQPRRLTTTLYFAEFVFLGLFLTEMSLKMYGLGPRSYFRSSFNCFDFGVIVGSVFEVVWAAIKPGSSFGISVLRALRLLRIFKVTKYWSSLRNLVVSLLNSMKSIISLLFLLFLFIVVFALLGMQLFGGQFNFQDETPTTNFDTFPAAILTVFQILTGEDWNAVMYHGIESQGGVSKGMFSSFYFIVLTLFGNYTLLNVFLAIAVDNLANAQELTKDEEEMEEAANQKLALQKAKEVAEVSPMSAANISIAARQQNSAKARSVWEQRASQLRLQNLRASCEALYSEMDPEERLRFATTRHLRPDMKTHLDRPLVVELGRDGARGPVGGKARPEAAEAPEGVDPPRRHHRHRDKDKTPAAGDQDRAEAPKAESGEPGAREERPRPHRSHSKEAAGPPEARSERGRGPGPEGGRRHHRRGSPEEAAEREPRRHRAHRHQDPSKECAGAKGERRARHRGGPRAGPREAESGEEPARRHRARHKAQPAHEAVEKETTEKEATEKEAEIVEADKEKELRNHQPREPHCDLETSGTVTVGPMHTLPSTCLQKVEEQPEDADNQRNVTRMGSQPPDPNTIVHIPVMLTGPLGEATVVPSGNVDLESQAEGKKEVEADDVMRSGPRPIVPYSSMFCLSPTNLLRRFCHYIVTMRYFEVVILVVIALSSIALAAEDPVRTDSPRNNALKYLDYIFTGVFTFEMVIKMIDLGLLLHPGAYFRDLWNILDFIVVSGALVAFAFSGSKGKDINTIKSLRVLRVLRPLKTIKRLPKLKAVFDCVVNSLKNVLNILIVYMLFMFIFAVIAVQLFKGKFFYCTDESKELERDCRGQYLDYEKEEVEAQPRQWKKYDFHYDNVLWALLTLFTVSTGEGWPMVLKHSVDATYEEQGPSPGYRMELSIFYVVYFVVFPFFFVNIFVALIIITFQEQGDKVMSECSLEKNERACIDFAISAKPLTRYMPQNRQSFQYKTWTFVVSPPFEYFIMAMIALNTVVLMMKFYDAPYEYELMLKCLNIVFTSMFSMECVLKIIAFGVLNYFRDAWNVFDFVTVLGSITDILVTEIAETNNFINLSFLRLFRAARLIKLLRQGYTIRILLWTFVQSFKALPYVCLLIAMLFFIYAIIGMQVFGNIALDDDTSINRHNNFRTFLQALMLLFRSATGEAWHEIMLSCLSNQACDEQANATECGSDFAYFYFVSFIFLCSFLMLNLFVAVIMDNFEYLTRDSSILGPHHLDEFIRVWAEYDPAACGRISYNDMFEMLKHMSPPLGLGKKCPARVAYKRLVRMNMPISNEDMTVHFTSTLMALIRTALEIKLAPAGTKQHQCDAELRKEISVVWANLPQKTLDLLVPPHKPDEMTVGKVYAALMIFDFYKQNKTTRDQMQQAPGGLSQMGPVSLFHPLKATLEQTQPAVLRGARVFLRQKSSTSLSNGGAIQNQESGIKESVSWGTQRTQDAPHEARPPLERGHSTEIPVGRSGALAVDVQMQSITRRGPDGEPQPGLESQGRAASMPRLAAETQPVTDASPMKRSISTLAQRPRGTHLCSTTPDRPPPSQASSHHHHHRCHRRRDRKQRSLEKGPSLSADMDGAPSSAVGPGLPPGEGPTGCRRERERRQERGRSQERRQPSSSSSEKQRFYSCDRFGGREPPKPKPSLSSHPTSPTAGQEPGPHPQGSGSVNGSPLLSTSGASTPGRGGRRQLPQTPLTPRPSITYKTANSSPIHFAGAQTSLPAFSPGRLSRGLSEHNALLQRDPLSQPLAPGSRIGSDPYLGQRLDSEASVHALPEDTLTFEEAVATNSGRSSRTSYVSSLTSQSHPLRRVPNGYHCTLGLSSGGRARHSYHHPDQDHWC
T1 sequence (O43497 whole entry): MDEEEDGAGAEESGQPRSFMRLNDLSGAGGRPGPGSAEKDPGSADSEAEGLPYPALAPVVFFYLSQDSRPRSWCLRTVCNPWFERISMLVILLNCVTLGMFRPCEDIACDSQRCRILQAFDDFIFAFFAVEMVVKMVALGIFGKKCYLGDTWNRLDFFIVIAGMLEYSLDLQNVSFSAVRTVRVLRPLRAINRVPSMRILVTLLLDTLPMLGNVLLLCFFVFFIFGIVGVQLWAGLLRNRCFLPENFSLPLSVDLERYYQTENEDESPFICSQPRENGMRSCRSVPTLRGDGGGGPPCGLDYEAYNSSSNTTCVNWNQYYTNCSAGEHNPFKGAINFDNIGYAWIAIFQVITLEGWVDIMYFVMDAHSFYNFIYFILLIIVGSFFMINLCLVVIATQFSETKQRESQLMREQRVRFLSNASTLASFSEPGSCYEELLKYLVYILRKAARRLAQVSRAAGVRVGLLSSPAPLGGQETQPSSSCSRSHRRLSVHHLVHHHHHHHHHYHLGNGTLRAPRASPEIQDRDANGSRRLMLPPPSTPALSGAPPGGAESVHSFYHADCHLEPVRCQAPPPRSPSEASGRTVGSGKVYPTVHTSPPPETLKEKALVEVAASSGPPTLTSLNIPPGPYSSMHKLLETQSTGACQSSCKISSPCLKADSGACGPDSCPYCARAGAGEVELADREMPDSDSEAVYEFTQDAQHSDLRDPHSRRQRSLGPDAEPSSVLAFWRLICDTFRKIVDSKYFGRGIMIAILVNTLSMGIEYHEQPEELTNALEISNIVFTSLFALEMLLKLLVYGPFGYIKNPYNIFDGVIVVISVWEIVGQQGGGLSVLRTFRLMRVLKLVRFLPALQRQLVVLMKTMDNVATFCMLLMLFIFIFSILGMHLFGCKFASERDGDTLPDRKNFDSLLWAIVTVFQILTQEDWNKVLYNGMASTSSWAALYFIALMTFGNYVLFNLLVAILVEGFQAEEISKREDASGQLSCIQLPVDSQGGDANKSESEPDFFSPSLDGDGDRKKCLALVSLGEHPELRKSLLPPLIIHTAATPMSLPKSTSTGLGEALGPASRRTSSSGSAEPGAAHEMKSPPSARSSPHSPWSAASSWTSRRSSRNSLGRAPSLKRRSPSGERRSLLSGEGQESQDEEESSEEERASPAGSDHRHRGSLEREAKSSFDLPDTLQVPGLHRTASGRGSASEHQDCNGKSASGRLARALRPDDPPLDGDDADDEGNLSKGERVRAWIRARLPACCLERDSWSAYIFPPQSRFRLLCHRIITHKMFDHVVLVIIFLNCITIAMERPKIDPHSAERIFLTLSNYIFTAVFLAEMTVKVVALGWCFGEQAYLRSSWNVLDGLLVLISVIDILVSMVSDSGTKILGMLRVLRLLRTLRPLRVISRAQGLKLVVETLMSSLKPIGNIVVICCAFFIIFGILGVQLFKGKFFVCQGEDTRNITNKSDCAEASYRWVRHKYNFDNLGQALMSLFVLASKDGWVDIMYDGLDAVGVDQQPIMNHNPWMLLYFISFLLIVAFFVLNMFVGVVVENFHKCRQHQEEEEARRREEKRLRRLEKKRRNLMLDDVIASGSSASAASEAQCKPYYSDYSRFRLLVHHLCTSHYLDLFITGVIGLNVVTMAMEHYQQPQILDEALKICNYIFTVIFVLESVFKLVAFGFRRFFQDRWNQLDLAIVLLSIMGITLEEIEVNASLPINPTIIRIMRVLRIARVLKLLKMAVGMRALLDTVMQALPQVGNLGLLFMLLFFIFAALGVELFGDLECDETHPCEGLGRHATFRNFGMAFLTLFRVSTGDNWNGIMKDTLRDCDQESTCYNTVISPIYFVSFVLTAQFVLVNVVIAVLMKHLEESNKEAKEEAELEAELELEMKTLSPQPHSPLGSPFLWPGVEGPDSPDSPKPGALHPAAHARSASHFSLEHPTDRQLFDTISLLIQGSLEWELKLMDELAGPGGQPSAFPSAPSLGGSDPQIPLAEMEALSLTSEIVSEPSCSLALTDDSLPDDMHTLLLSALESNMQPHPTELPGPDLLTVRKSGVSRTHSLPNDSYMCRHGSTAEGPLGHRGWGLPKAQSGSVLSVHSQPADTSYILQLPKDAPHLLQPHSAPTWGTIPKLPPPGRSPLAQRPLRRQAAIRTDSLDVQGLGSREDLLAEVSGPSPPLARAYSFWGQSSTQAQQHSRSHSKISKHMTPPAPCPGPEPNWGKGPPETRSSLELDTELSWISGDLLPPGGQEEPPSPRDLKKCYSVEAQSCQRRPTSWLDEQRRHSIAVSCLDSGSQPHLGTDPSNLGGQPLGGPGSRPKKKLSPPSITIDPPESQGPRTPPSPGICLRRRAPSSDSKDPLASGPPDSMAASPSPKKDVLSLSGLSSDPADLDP

CCNCCCC(=O)N1CCN(C(c2ccccc2)c2ccc(Cl)cc2)CC1 (stereo not drawn)
inhibition [1]: 20% | IC50 [2]: 420 nM

COc1ccc(CNCCCC(=O)N2CCN(C(c3ccccc3)c3ccc(Cl)cc3)CC2)cc1 (stereo not drawn)
inhibition [1]: 49.6% | IC50 [2]: 16100 nM

Fc1ccc(C(c2ccc(F)cc2)N2CCN(C/C=C/c3ccccc3)CC2)cc1 [FLUNARIZINE]
Kd [3]: 3600 nM | Kd [4]: 530 nM | Kd [5]: 840 nM

O=C(CCCNCc1ccccc1)N1CCN(C(c2ccccc2)c2ccc(Cl)cc2)CC1 (stereo not drawn)
inhibition [1]: 69.8% | IC50 [2]: 1670 nM

CC(C)c1ccc(CNCCCC(=O)N2CCN(C(c3ccccc3)c3ccc(Cl)cc3)CC2)cc1 (stereo not drawn)
inhibition [1]: 80.2% | inhibition [6]: 80% | IC50 [2]: 280 nM

CC(C)CNCCCC(=O)N1CCN(C(c2ccccc2)c2ccc(Cl)cc2)CC1 (stereo not drawn)
inhibition [1]: 13.3% | IC50 [2]: 360 nM

O=c1[nH]c2ccccc2n1C1CCN(CCCC(c2ccc(F)cc2)c2ccc(F)cc2)CC1
INH [7]: 40 nM

CN(C)c1ccc(CNCCCC(=O)N2CCN(C(c3ccccc3)c3ccc(Cl)cc3)CC2)cc1 (stereo not drawn)
inhibition [1]: 10.8% | IC50 [2]: 2320 nM

COCC(=O)O[C@]1(CCN(C)CCCc2nc3ccccc3[nH]2)CCc2cc(F)ccc2[C@@H]1C(C)C [MIBEFRADIL]
IC50 [8]: 10000 nM

CCC(CC)CNCCCC(=O)N1CCN(C(c2ccccc2)c2ccc(Cl)cc2)CC1 (stereo not drawn)
inhibition [1]: 16.8% | IC50 [2]: 1540 nM

O=C(CCCNCc1ccc([N+](=O)[O-])cc1)N1CCN(C(c2ccccc2)c2ccc(Cl)cc2)CC1 (stereo not drawn)
inhibition [1]: 88.8% | inhibition [6]: 80% | IC50 [2]: 600 nM

O=C(CCCNCC1CCCCC1)N1CCN(C(c2ccccc2)c2ccc(Cl)cc2)CC1 (stereo not drawn)
inhibition [1]: 84.9% | Time (Rattus norvegicus [9]): 1.8 s | inhibition [6]: 80% | Activity (Rattus norvegicus [10]): Active | Activity (Rattus norvegicus [11]): inactive | Activity (Rattus norvegicus [12]): Active | IC50 [2]: 190 nM | Time (Rattus norvegicus [13]): 24.32 s

O=C(CCCNCc1c(Cl)cccc1Cl)N1CCN(C(c2ccccc2)c2ccc(Cl)cc2)CC1 (stereo not drawn)
inhibition [1]: 78.4% | IC50 [2]: 1020 nM

NCCCC(=O)N1CCN(C(c2ccccc2)c2ccc(Cl)cc2)CC1 (stereo not drawn)
inhibition [1]: 10% | Time (Rattus norvegicus [9]): 2.41 s | Activity (Rattus norvegicus [10]): Active | Activity (Rattus norvegicus [11]): Active | Activity (Rattus norvegicus [12]): Active | Time (Rattus norvegicus [14]): 62.57 s | IC50 [2]: 3710 nM

NCC1(CC(=O)O)CCCCC1
Activity (Rattus norvegicus [10]): Active | Activity (Rattus norvegicus [11]): Active | Activity (Rattus norvegicus [12]): Active

Source: ChEMBL document CHEMBL1212879, “Synthesis and T-type calcium channel blocking activity of novel diphenylpiperazine compounds, and evaluation of in vivo analgesic activity” (Bioorg Med Chem, 2010)
